Results published in ChEMBL document CHEMBL1124475, “The thieno[3,2-c]pyridine and furo[3,2-c]pyridine rings: new pharmacophores with potential antipsychotic activity” (J Med Chem, 1989).
Activity calls are given as the source filed them. The rule behind the calls is not given here.

Assays:
Rattus norvegicus [1] = test: Approximate effective dose (AED) in inhibition of spontaneous motor activity when administered perorally; format: functional
Procedure, shortened: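 Three groups of five animals, each group at a different dose. Mean log activity count per group compared with vehicle controls, and the difference plotted against log dose. AED taken at the dose giving a 0.3 log-unit (about 2-fold) difference from control.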

[2] = target: T1, Adrenergic receptor alpha-2 (Rattus norvegicus, UniProt P22086+P19328+P22909); test: Ability to bind at alpha-2 adrenergic receptor by displacing [3H]clonidine; format: protein assay
T1 sequence (P22086 whole entry): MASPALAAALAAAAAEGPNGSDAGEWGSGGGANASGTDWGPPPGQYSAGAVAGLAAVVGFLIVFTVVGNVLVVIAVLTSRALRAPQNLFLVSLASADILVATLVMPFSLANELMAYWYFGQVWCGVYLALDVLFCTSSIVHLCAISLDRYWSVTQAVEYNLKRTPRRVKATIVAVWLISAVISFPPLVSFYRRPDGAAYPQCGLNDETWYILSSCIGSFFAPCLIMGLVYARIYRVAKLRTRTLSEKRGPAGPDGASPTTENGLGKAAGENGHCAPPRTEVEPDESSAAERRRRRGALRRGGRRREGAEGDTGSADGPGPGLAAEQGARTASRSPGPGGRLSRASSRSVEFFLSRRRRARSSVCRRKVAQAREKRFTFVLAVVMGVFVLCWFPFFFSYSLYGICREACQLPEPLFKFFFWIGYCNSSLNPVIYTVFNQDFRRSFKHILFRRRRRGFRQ
T1 sequence (P19328 whole entry): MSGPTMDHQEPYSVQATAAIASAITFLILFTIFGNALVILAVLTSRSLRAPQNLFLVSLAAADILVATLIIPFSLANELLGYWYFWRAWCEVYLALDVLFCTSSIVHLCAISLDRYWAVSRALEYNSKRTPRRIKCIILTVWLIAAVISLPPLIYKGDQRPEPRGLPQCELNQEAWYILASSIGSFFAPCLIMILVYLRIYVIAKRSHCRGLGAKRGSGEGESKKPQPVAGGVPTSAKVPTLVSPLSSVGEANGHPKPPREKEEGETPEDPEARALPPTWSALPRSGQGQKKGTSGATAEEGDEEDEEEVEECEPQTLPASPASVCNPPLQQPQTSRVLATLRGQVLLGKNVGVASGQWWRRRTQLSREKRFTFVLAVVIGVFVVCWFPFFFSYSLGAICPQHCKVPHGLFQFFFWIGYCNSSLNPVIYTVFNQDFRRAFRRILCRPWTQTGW
T1 sequence (P22909 whole entry): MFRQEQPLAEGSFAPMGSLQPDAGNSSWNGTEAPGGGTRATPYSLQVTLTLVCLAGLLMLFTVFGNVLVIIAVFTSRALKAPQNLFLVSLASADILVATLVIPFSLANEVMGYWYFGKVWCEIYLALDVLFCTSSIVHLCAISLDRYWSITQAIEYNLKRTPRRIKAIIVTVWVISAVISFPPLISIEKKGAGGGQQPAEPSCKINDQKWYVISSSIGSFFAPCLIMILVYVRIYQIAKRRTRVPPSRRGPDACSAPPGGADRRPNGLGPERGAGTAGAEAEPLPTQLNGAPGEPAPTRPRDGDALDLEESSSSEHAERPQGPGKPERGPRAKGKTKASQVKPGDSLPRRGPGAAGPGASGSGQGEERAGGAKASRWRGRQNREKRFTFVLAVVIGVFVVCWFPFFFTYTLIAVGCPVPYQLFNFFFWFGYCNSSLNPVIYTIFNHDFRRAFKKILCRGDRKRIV

[3] = target: T2, Serotonin 2 (5-HT2) receptor (Rattus norvegicus, UniProt P30994+P08909+P14842); test: Ability to bind at serotonin 5-hydroxytryptamine 2 receptors of rat cortex by displacing [3H]spiperone
[4] = target: T3, Adrenergic receptor alpha-1 (Rattus norvegicus, UniProt P15823+P23944+P43140); test: Ability to bind at alpha-1 adrenergic receptor by displacing [3H]WB-4101; format: protein assay
T3 sequence (P15823 whole entry): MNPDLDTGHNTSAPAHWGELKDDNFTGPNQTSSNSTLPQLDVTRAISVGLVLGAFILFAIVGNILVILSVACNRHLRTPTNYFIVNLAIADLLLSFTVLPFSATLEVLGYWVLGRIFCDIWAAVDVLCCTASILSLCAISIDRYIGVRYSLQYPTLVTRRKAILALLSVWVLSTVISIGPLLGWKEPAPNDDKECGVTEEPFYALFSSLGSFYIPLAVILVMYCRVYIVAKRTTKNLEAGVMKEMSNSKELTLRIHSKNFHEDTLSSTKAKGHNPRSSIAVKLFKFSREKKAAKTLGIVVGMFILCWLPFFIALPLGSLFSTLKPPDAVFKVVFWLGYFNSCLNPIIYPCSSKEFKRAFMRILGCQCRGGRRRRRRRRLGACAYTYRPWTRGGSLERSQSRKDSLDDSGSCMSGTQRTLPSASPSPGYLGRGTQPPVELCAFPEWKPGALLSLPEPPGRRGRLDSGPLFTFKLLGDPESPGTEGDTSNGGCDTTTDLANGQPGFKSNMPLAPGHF
T3 sequence (P23944 whole entry): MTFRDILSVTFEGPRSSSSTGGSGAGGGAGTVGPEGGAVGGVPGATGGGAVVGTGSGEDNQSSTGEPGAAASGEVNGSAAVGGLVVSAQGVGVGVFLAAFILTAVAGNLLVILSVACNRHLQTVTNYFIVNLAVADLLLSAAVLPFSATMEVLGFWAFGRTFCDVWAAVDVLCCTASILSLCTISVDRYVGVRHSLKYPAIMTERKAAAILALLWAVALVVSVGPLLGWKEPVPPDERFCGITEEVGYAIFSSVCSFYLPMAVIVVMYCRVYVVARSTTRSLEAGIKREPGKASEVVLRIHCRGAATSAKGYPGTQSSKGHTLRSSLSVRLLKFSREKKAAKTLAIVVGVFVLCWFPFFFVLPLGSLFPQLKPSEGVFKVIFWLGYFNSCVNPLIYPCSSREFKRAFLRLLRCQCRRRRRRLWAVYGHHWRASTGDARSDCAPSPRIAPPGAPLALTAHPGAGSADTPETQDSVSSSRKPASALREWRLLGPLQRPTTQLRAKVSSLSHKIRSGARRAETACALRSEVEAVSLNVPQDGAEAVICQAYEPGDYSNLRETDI
T3 sequence (P43140 whole entry): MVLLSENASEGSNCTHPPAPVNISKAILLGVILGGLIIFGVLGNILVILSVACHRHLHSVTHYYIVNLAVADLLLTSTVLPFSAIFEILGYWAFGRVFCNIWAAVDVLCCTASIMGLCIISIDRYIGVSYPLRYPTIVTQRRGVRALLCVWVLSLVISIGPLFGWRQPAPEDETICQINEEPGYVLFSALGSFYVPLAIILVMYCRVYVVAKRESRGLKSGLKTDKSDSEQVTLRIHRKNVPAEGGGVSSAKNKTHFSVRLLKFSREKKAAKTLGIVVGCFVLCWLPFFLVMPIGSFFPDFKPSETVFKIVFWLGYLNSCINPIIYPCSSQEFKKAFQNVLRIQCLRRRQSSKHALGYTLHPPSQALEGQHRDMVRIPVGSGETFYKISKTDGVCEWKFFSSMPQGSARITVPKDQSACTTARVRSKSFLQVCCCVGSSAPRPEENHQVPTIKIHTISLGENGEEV
Procedure, shortened: (§1)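 Rat receptor radioligand displacement, five test-ligand concentrations used to calculate IC50, each assay in duplicate. Some compounds determined four times (in duplicate), with mean IC50 reported.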

Rattus norvegicus [5] = test: Conditioned avoidance response (CAR) when administered perorally; format: functional; conditions: po
[6] = target: T4, Serotonin 1 (5-HT1) receptor (Rattus norvegicus, UniProt P28564+P30940+P19327+P28565); test: Ability to bind at serotonin 5-hydroxytryptamine 1 receptor of rat hippocampus by displacing [3H]5-HT; format: tissue-based
D(2) dopamine receptor [7] = target: T5, D(2) dopamine receptor (Rattus norvegicus, UniProt P61169); test: Ability to bind at Dopamine receptor D2 of rat corpus striatum by displacing [3H]spiperone; procedure, shortened: as §1
[8] = target: T4, Serotonin 1 (5-HT1) receptor; test: Ability to bind at 5-hydroxytryptamine 1 receptor of rat hippocampus by displacing [3H]5-HT; format: tissue-based; procedure, shortened: as §1
Rattus norvegicus [9] = test: Blockade of apomorphine-induced stereotypy in rats when administered perorally; format: functional; conditions: po
Rattus norvegicus [10] = test: Blockade of Sidman-avoidance activity in rats when administered perorally; format: functional
Procedure, shortened: (§2)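 Rats trained in once-daily Sidman sessions until stable; non-learners after 3 days replaced. Twelve rats dosed 30 min before session. Each rat compared with mean of its previous three drug-free days by paired t test. Testing continued to minimally effective dose; maximum usually 100 mg/kg. MED is mean over 12 animals.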

Mus musculus [11] = test: Blockade of apomorphine-induced climbing in mice when administered perorally; format: functional
Procedure, shortened: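 Male mice habituated 30 min in individual cages, then dosed orally (distilled H2O or 0.5% Methocel suspension, 10 mL/kg) or vehicle. Apomorphine 1.5 mg/kg sc given 30 min later. Climbing scored at 10, 20, 30 min post-apomorphine. At least five animals per dose, maximum 100 mg/kg.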

Mus musculus [12] = test: Blockade of apomorphine-induced climbing in mice when administered perorally
[13] = target: T6, 5-hydroxytryptamine receptor 1A (Rattus norvegicus, UniProt P19327); test: Ability to bind at 5-hydroxytryptamine 1A receptor of rat hippocampus by displacing [3H]8-OH-DPAT; format: tissue-based; procedure, shortened: as §1
T6 sequence (P19327 whole entry): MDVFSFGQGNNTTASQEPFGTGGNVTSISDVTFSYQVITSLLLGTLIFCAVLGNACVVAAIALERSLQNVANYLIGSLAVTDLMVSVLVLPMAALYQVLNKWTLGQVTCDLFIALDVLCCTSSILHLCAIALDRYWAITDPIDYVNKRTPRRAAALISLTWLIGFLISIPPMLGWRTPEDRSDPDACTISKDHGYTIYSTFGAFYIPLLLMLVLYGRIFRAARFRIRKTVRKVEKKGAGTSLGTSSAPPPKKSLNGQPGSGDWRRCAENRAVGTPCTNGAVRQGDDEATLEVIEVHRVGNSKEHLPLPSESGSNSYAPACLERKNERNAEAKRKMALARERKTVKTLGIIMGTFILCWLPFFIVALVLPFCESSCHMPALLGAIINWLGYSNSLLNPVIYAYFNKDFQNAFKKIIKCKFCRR

Rattus norvegicus [14] = test: Reversal of trifluoperazine-induced catalepsy in rats when administered perorally; Inactive; format: functional, organism-based
Rattus norvegicus [15] = species: Rattus norvegicus; test: animal or person; conditions: po
Rattus norvegicus [16] = test: Reversal of trifluoperazine-induced catalepsy in rats when administered perorally; Inactive, maximum dose examined was 20 mg/Kg; format: functional, organism-based
Rattus norvegicus [17] = test: Induction of catalepsy in rats when administered perorally; format: functional; conditions: po
Rattus norvegicus [18] = test: Spontaneous discharge activity of individual dopaminergic neurons in the ventral tegmentum neurons (A10 DA cells) when administered intravenously at a dose of 0.1-6.3 mg/kg in anesthetized male Sprague-Dawley rats; (excitatory); format: functional; conditions: A10DA, iv
Rattus norvegicus [19] = test: spontaneous discharge activity of individual noradrenergic neurons in the locus coeruleus (LC) when administered intravenously in anesthetized male Sprague-Dawley rats; (excitatory); format: functional; conditions: iv
Rattus norvegicus [20] = test: Induction of catalepsy in rats when administered perorally and maximum dose examined was 4 times the ED50 value established in CAR; Inactive; format: functional, organism-based
Rattus norvegicus [21] = test: Spontaneous discharge activity of individual dopaminergic neurons in the substantia nigra (A9 DA cells) when administered intravenously at a dose of 0.1-6.3 mg/kg in anesthetized male Sprague-Dawley rats; (excitatory); format: functional; conditions: A9DA, iv
Rattus norvegicus [22] = test: Spontaneous discharge activity of individual serotonergic neurons in the dorsal raphe (DR) nucleus when administered intravenously in anesthetized male Sprague-Dawley rats; (inhibitory); format: functional; conditions: iv
[23] = target: T2, Serotonin 2 (5-HT2) receptor; test: Ability to bind at 5-hydroxytryptamine 2 receptor of rat cortex by displacing [3H]spiperone
D(2) dopamine receptor [24] = target: T5, D(2) dopamine receptor; test: Ability to bind at dopamine receptor D2 of rat corpus striatum by displacing [3H]spiperone
[25] = target: T3, Adrenergic receptor alpha-1; test: Ability to bind at Alpha-1 adrenergic receptor by displacing [3H]WB-4101; format: protein assay
Rattus norvegicus [26] = test: Blockade of Sidman-avoidance activity in rats when administered perorally; Inactive; format: functional, organism-based; procedure, shortened: as §2

T5 sequence (P61169 whole entry): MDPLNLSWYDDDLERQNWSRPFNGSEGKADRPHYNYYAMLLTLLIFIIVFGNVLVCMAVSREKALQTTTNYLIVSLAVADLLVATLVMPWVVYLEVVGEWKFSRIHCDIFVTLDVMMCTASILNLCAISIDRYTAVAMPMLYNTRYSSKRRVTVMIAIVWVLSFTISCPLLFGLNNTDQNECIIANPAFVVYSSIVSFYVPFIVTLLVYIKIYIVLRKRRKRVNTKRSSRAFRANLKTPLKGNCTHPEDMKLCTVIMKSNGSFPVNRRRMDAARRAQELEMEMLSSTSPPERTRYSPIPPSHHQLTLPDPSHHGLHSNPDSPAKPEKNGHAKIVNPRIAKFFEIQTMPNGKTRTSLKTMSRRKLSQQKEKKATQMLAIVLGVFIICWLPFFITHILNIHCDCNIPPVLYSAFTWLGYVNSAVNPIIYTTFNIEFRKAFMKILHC

Compound	IC50 [3] [nM]	IC50 [4] [nM]	ED50 (Rattus norvegicus [5]) [mg/kg]	IC50 (D(2) dopamine receptor [7]) [nM]	IC50 [8] [nM]	ED50 (Rattus norvegicus [9]) [mg/kg]	MED50 (Rattus norvegicus [10]) [mg/kg]	further results
Cl.c1cc2occc2c(N2CCNCC2)n1	377	426	7.3	> 1000	–	–	–	AED (Rattus norvegicus [1]): 10.7 mg/kg; IC50 [2]: 144 nM; IC50 [6]: 150 nM
OC(CCCN1CCN(c2nccc3sccc23)CC1)c1ccc(F)cc1 (centres undefined)	5.8	22.8	9.9	71.7	3.8	9	–	MED (Rattus norvegicus [10]; po): 10 mg/kg; MED (Mus musculus [11]; po): 10 mg/kg
CN(C)CCCN1c2ccccc2Sc2ccc(Cl)cc21 [CHLORPROMAZINE]	–	–	–	–	> 1000	9.6	25	MED50 (Mus musculus [12]): 6 mg/kg; IC50 [13]: 372 nM; ED50 (Rattus norvegicus [14]): inactive; ED50 (Rattus norvegicus [15]): 4.1 mg/kg
Cl.c1cc2sccc2c(N2CCNCC2)n1	141	139	28.6	> 1000	71.3	–	–	AED (Rattus norvegicus [1]): 20.9 mg/kg; IC50 [2]: 113 nM
CN1CCN(C2=Nc3cc(Cl)ccc3Nc3ccccc32)CC1 [CLOZAPINE]	–	–	–	–	–	–	50	MED50 (Mus musculus [12]): 10 mg/kg; ED50 (Rattus norvegicus [16]): inactive; ED50 (Rattus norvegicus [17]): > 200 mg/kg
CC1(C)CC(=O)N(CCCCN2CCN(c3nccc4sccc34)CC2)C(=O)C1.Cl	3	18.8	6	115	5.7	39.7	50	ED25 (Rattus norvegicus [18]): 0.05 mg/kg; ED25 (Rattus norvegicus [19]): 0.06 mg/kg; ED50 (Rattus norvegicus [20]): inactive; ED25 (Rattus norvegicus [21]): 0.086 mg/kg; MED50 (Mus musculus [11]): 10 mg/kg; ED50 (Rattus norvegicus [22]): 0.042 mg/kg
Cl.O=C1SC2(CCCC2)C(=O)N1CCCCN1CCN(c2nccc3ccsc23)CC1	–	–	43.1	–	3.7	46.7	–	IC50 [23]: 20.2 nM; IC50 (D(2) dopamine receptor [24]): 418 nM; IC50 [25]: 36.8 nM; MED50 (Rattus norvegicus [26]): inactive; ED50 (Rattus norvegicus [14]): inactive
